# Test results: ChEMBL document CHEMBL1137541, “[(2-Phenylindol-3-yl)methylene]propanedinitriles inhibit the growth of breast cancer cells by cell cycle arrest in G(2)/M phase and apoptosis” (Bioorg Med Chem, 2007)
# Activity calls are given as the source filed them. The calls are words filed in the database; no cut-off is given here.
# Experiments:
# A-431 = assay: Inhibition of cell growth in human A431 cells after 3 days by microplate assay; type: functional, cell-based; settings: A-431, 72 h
# How it was run: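 A-431 vulva carcinoma cells, crystal violet microplate protocol as for MDA-MB 231 but with 5% FCS; 3 days' exposure, 0.1% DMF controls. Fixation with glutaric dialdehyde, 0.02% crystal violet, 70% EtOH extraction, OD 578 nm. IC50, mean of four independent experiments with 16–24 replicates ± SD.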
# MDA-MB-231 [1] = assay: Antiproliferative activity against human MDA-MB-231 cells after 4 days by microplate assay; type: functional, cell-based; settings: MDA-MB-231, 96 h
# How it was run: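 Cells grown 2–3 days in 96-well plates (37 °C, 5% CO2), medium then replaced with compound-containing medium (controls 0.1% DMF), about 4 days' exposure. Fixed with 1% glutaric dialdehyde, stained with 0.02% crystal violet for 25 min, dye extracted with 70% EtOH, OD read at 578 nm; initial density from fixed wells. IC50 from 16–24 replicates per experiment.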
# MCF7 = assay: Antiproliferative activity against human MCF7 cells after 5 days by microplate assay; type: functional, cell-based; settings: MCF7, 120 h
# How it was run: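 MCF-7 cells in EMEM with sodium pyruvate, gentamycin, NaHCO3, phenol red, 10% FCS; grown 2–3 days in 96-well plates, then medium with compound (0.1% DMF in controls) for 5 days. Glutaric dialdehyde fixation, 0.02% crystal violet staining, 70% EtOH extraction, OD 578 nm. Initial density from fixed wells. IC50; mean of two independent experiments, 16–24 replicates.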
# Bos taurus = organism: Bos taurus; assay: Inhibition of temperature-induced tubulin polymerization of calf brain at 40 uM; design: scale not given: the % may be the effect or the level left
# How it was run: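 Calf brain tubulin purified by temperature-dependent polymerization cycles, then depolymerized at 0 °C in PEMG buffer. Supernatant preincubated 15 min at 37 °C with compound (40 µM, DMSO), chilled, and GTP added. Polymerization started by shifting from 2 °C to 37 °C, followed by absorbance at 350 nm over 20 min. Reported relative to inhibitor-free controls (100%).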
# [2] = Antitumor activity against MXT cells xenografted B2D2F1 mouse at 10 mg/kg, sc relative to control; type: functional; settings: route subcutaneous
# How it was run: (§1)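 Hormone-resistant MXT tumor pieces (1 mm³) transplanted into 8- to 9-week-old female B2D2F1 mice, groups of 6–8, randomly assigned. Compound given subcutaneously three times per week for two weeks. Tumor area compared with untreated controls (T/C × 100). Body weight change taken between first and last treatment day.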
# Mus musculus [3] = assay: Effect on body weight in MXT cells xenografted B2D2F1 mouse at 30 mg/kg, sc; type: functional; settings: route subcutaneous; how it was run: as §1
# Mus musculus [4] = assay: Effect on body weight in MXT cells xenografted B2D2F1 mouse at 10 mg/kg, sc; type: functional; settings: route subcutaneous; how it was run: as §1
# [5] = Antitumor activity against MXT cells xenografted B2D2F1 mouse at 30 mg/kg, sc relative to control; type: functional; settings: route subcutaneous; how it was run: as §1
# HL-60 (Homo sapiens) [6] = assay: Inhibition of cell growth in human HL-60 cells after 48 hrs by MTT assay; settings: HL-60, 48 h
# HL-60 (Homo sapiens) [7] = assay: Induction of apoptosis in human HL-60 cells assessed as increase in caspase 3 activation at 1 uM after 24 hrs
# HL-60 (Homo sapiens) [8] = assay: Induction of apoptosis in human HL-60 cells assessed as increase in caspase 9 activation at 1 uM after 24 hrs
# MDA-MB-231 [9] = assay: Cell cycle arrest in MDA-MB-231 cells by accumulation at G2/M phase at 1.0 uM after 24 hrs by flow cytometry; type: functional, cell-based; settings: Homo sapiens
# How it was run: (§2)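 Cells grown to 70–80% confluence in flasks and exposed 24 h to compound in DMF (0.1% final), one flask per concentration. Trypsinized, fixed in ice-cold 70% EtOH, DNA extraction buffer 5 min, propidium iodide staining ≥30 min at room temperature. Flow cytometry of 8,000–15,000 events; percentages of sub-G1, G1/G0, S, G2/M cells; representative of two experiments.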
# MDA-MB-231 [10] = assay: Cell cycle arrest in MDA-MB-231 cells by accumulation at G2/M phase at 0.1 uM after 24 hrs by flow cytometry; type: functional, cell-based; settings: Homo sapiens; how it was run: as §2
# MDA-MB-231 [11] = assay: Cell cycle arrest in MDA-MB-231 cells by accumulation at G2/M phase at 0.5 uM after 24 hrs by flow cytometry; type: functional, cell-based; settings: Homo sapiens; how it was run: as §2
# MDA-MB-231 [12] = assay: Cell cycle arrest in MDA-MB-231 cells by accumulation at G2/M phase at 0.01 uM after 24 hrs by flow cytometry; type: functional, cell-based; settings: Homo sapiens; how it was run: as §2
Compound,IC50 (MDA-MB-231 [1]) [µM],IC50 (MCF7) [µM],also measured
O=Cc1c(-c2ccccc2)[nH]c2ccccc12 [2-PHENYL-1H-INDOLE-3-CARBALDEHYDE],0.42,0.65,IC50 (A-431): 0.76 µM; Activity (Bos taurus): 98%
CCCCc1ccc2[nH]c(-c3ccc(OC)cc3)c(C=C(C#N)C#N)c2c1,0.026,0.013,–
COc1ccc(-c2[nH]c3ccc(F)cc3c2C=C(C#N)C#N)cc1,0.4,0.31,–
CCCCCc1ccc2[nH]c(-c3ccc(C(F)(F)F)cc3)c(C=C(C#N)C#N)c2c1,0.078,0.1,–
COc1ccc(-c2[nH]c3cc(F)ccc3c2C=C(C#N)C#N)cc1,0.28,0.22,Activity [2]: 74%; Activity (Mus musculus [3]): 2.3%; Activity (Mus musculus [4]): 3.6%; Activity [5]: 56%
COc1ccc(-c2[nH]c3cc(Cl)c(C)cc3c2C=C(C#N)C#N)cc1,0.075,0.2,–
COc1ccc(-c2[nH]c3ccc(C)cc3c2C=C(C#N)C#N)cc1,0.28,0.2,–
COc1ccc(-c2[nH]c3cc(OC)ccc3c2C=C(C#N)C#N)cc1,0.26,0.3,–
COc1ccc(-c2[nH]c3ccccc3c2C=O)cc1,0.47,0.18,IC50 (A-431): 0.21 µM; Activity (Bos taurus): 3%
COc1ccc(-c2[nH]c3ccc(C(C)C)cc3c2C=C(C#N)C#N)cc1,0.21,0.31,–
COc1ccc(-c2[nH]c3ccc(OC)cc3c2C=O)cc1,0.26,0.18,IC50 (A-431): 0.2 µM; Activity (Bos taurus): 7%
COc1ccc(-c2[nH]c3ccc(OC)cc3c2C=C(C#N)C#N)cc1,0.59,0.34,–
CCCCc1ccc2[nH]c(-c3ccc(C(F)(F)F)cc3)c(C=C(C#N)C#N)c2c1,0.056,0.15,IC50 (HL-60 (Homo sapiens) [6]): 0.07 µM; Activity (HL-60 (Homo sapiens) [7]): Active; Activity (HL-60 (Homo sapiens) [8]): Active
N#CC(C#N)=Cc1c(-c2ccccc2)[nH]c2ccccc12,0.43,0.19,–
CCCCc1ccc2[nH]c(-c3ccc(CC)cc3)c(C=C(C#N)C#N)c2c1,0.076,0.2,–
CCCCCCc1ccc2[nH]c(-c3ccc(OC)cc3)c(C=C(C#N)C#N)c2c1,0.046,0.025,Activity (MDA-MB-231 [9]): Active; Activity (MDA-MB-231 [10]): Active; Activity (MDA-MB-231 [11]): Active
COc1cc([C@@H]2c3cc4c(cc3[C@@H](O[C@@H]3O[C@@H]5CO[C@@H](C)O[C@H]5[C@H](O)[C@H]3O)[C@H]3COC(=O)[C@H]23)OCO4)cc(OC)c1O [ETOPOSIDE],–,–,IC50 (HL-60 (Homo sapiens) [6]): 0.315 µM
CCCCCc1ccc2[nH]c(-c3ccc(OC)cc3)c(C=C(C#N)C#N)c2c1,0.042,0.076,IC50 (HL-60 (Homo sapiens) [6]): 0.041 µM; Activity (HL-60 (Homo sapiens) [7]): Active; Activity (HL-60 (Homo sapiens) [8]): Active
COc1ccc(-c2[nH]c3cc(F)ccc3c2C=O)cc1,0.047,0.043,IC50 (A-431): 0.18 µM; Activity (Bos taurus): 8%
CCCCCCc1ccc2[nH]c(-c3ccc(C(F)(F)F)cc3)c(C=C(C#N)C#N)c2c1,0.15,0.068,–
CCCc1ccc2[nH]c(-c3ccc(OC)cc3)c(C=C(C#N)C#N)c2c1,0.083,0.19,–
CC[C@]1(O)C[C@H]2CN(CCc3c([nH]c4ccccc34)[C@@](C(=O)OC)(c3cc4c(cc3OC)N(C=O)[C@H]3[C@@](O)(C(=O)OC)[C@H](OC(C)=O)[C@]5(CC)C=CCN6CC[C@]43[C@@H]65)C2)C1 [VINCRISTINE],0.0045,–,Activity (MDA-MB-231 [10]): Active; Activity (MDA-MB-231 [12]): Active
COc1ccc(-c2[nH]c3ccccc3c2C=C(C#N)C#N)cc1,0.72,0.77,–
COc1ccc2c(C=C(C#N)C#N)c(-c3ccc(C)cc3)[nH]c2c1,0.18,0.25,–
CCCCc1ccc2[nH]c(-c3ccc(C)cc3)c(C=C(C#N)C#N)c2c1,0.065,0.1,–
